SENP8 block-1 = inhibitors of human SENP8 protease. Q96LD8. purified SENP8, Z-RLRGG-aminoluciferin cleavage, luminescence. inhibition, % at 10 µM. 330,000 compounds, 1.2% hits; in the data active means inhibition above about 50%
SENP6 inh = blocks the human protease SENP6; Recombinant SENP6 catalytic domain, aminoluciferin luminescence; inhibition, % at 10 µM; 330,000 compounds, 1.8% hits; AID 2599; Q9GZR1;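 active means inhibition above about 50% at the single tested dose, limit read from the data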;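 further: plate controls were DMSO wells with enzyme for no effect and DMSO wells lacking enzyme for full effect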
SENP7 block = SENP7 protease inhibition. recombinant SENP7, Z-RLRGG-aminoluciferin luminescence, 40 min. AID 434973. Q9BQF6. 330,000 compounds, 1.5% hits. inhibition, % at 5 µM;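 active means inhibition above about 50% at the single test dose, limit read from the data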;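 further: plate controls were DMSO with enzyme for no effect and no enzyme buffer wells for full effect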
Apaf1 inhib = blocks human Apaf-1 apoptosome activity. AID 489030. O14727. 330,000 compounds, 0.71% hits. inhibition, % at 20 µM. reconstituted apoptosome caspase-3 activity, DEVD-Rh110 fluorescence; active means inhibition of at least 40% at 20 µM;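 further: plate controls were DMSO wells for no effect and DEVD-CHO caspase inhibitor wells for full effect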
Target sequence (O14727 whole entry, looked up): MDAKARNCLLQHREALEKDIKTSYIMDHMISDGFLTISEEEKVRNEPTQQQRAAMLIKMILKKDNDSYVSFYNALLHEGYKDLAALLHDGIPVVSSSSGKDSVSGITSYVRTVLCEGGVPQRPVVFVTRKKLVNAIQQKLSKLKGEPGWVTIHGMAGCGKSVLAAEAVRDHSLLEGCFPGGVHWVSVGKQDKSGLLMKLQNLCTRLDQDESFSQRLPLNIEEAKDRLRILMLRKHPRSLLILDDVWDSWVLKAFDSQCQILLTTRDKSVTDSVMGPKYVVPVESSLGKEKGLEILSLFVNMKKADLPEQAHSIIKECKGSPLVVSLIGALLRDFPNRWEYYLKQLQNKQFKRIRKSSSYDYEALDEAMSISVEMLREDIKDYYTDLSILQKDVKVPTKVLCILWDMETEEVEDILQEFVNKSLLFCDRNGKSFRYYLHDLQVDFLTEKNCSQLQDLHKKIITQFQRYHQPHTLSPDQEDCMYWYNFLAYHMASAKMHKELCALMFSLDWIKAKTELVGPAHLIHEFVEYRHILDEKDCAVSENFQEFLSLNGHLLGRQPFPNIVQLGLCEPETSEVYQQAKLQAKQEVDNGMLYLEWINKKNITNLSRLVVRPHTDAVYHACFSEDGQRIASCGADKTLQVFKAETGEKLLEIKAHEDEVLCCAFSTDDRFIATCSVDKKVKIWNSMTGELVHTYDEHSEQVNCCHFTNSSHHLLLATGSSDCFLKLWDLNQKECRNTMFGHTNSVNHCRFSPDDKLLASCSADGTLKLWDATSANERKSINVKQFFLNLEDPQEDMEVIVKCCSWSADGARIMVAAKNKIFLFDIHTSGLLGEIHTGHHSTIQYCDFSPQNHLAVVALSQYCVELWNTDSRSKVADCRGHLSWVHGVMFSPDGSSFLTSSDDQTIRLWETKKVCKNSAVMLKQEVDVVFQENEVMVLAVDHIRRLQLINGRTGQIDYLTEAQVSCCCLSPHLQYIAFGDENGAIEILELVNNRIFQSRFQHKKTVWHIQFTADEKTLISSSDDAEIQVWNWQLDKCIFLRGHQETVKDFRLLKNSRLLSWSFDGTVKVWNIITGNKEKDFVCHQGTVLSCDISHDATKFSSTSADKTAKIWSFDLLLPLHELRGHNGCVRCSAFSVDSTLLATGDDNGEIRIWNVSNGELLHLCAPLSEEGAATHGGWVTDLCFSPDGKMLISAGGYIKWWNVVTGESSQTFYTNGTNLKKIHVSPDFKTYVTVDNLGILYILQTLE
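Assay system – apoptosome proteins · Medium – Hepes buffer, pH 7.5 · Also added – cytochrome c with DEVD-Rh110 · Timing – 30 min compound preincubation, 50 min activation, room temperature · Detection – Rh110 fluorescence, excitation 480 nm, emission 540 nm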
SENP1 FRET inh = inhibitors of human SENP1 SUMO protease catalytic domain; recombinant SENP1 catalytic domain, CyPet-SUMO1-YPet FRET cleavage; inhibition, % at 10 µM; 360,000 compounds, 0.21% hits; AID 624204;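 active means inhibition at least 30% at 10 µM, raw YFP signal under a set limit, fluorescence ratio 0.5 to 1.5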;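 further: 0% = enzyme with DMSO and 100% = no enzyme wells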
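Material: hSENP1 catalytic domain, recombinant; medium: Tris pH 8 with BME, BSA, NP40 and catalase; compound: single concentration of 10 µM compound, 0.5% DMSO final; technique: FRET read of cyan and yellow fluorescence; timing: 50 min enzyme reaction, room temperature, light-protected; reagent: SFCypet-SUMO1-SFYpet substrate at 25 nM; control set: no-enzyme low, enzyme-DMSO high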
SENP8 block-2 = inhibitors of human SENP8 protease; recombinant SENP8, Nedd8 substrate fluorescence; inhibition, % at 20 µM; 360,000 compounds, 0.64% hits; AID 602440; in the data active means inhibition mostly above about 40%, no sharp cut-off; inactive means mostly below about 27%
SENP8 conf = human SENP8 inhibition, confirmed | shares compounds with SENP7 block | Recombinant SENP8, Z-RLRGG-aminoluciferin luminescence, 60 min | inhibition, % at 12.5 µM | 6,200 compounds, 40% hits;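 active means mean inhibition across replicates above about 50%, limit read from the data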
SENP6 confirm = confirmation of human SENP6 protease inhibitors; 6,200 compounds, 58% hits; recombinant SENP6, Z-RLRGG-aminoluciferin luminescence; AID 488915; shares compounds with SENP7 block; inhibition, % at 12.5 µM
SENP7 confirm = confirmation of human SENP7 protease inhibitors. shares compounds with SENP7 block. recombinant SENP7, Z-RLRGG-aminoluciferin luminescence, 40 min. inhibition, % at 12.5 µM. 6,200 compounds, 69% hits
Casp3 select = selectivity test for SENP inhibitors: human caspase-3 inhibition; shares compounds with SENP7 block; purified caspase-3, Z-DEVD-aminoluciferin luminescence, 60 min; inhibition, % at 12.5 µM; 6,200 compounds, 60% hits;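 active means mean inhibition above about 50%, limit read from the data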;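 further: plate controls were enzyme with DMSO for no effect and wells without caspase-3 for full effect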
Luc interf = luminescence interference (SENP counter-screen); shares compounds with SENP7 block; Pre-incubated SENP8/Z-RLRGG-aminoluciferin, luciferase luminescence interference; inhibition, % at 12.5 µM; 6,200 compounds, 39% hits;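 active means mean inhibition above about 50% when retested at one dose, limit read from the data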;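 further: plate controls were DMSO wells with completed reaction for no effect and substrate without enzyme for full effect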
Apaf-1 inh conf = Apaf-1 inhibition, single-dose confirmed. shares compounds with Apaf1 inhib. reconstituted apoptosome, caspase-3 DEVD-Rh110 fluorescence. inhibition, % at 20 µM. 1,800 compounds, 25% hits. AID 504614;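 active means mean inhibition of at least 40% at 20 µM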;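 further: plate controls were DMSO wells for no effect and DEVD-CHO caspase inhibitor control wells for full effect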
Rh110 interf inh = Rh110 signal interference in Apaf-1 inhibitor counter-screen; AID 504615; Rh110 fluorescence interference, quenched caspase reaction; activation (fluorescence interference), % at 20 µM; shares compounds with Apaf1 inhib; 1,800 tested, under 10 active;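 active means signal rise of 40% or more at 20 µM, treated as a fluorescence artifact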
Apaf1 inh interf = Apaf-1 inhibitor counter-screen fluorescence artifact; shares compounds with Apaf1 inhib; fluorescence interference counterscreen, Apaf-1 assay format; IC50, µM; 460 tested, under 10 active; AID 588538; call rule not given here
* marks the source's active call; other numbers are inactive results; / = no result shown. An excerpt weighted towards active compounds, which were near 2.9% of everything screened.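 How the source made its calls, unless noted: active means mean inhibition above about 50% in the one-dose retest (limit read from the data); inactive means the rest.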

SMILES | SENP8 block-1 | SENP6 inh | SENP7 block | Apaf1 inhib | SENP1 FRET inh | SENP8 block-2 | SENP8 conf | SENP6 confirm | SENP7 confirm | Casp3 select | Luc interf | Apaf-1 inh conf | Rh110 interf inh | Apaf1 inh interf
CN(C)S(=O)(=O)c1ccc(C(=O)Nc2nc3ccccc3[nH]2)cc1 | -12 | -18 | 1 | 7 | 0 | -15 | / | / | / | / | / | / | / | /
COc1cc2c(C#N)c(N3CCc4ccccc4C3)nc(N)c2c(N)n1 | 80* | 83* | 38 | 94* | -25 | -265 | 8 | 30 | 19 | 5 | 3 | 35 | 8 | /
CC(=O)NC(c1cccc(F)c1)c1nc(-c2cnn(C)c2)cs1 (stereo unspecified) | / | / | / | / | 3 | 10 | / | / | / | / | / | / | / | /
Cc1cc(OCC(=O)N2CCC(O)CC2)c2c(C)cc(=O)oc2c1 | -5 | -4 | -14 | 7 | 0 | -314 | / | / | / | / | / | / | / | /
O=[N+]([O-])c1ccccc1NCCNS(=O)(=O)c1ccc(Cl)cc1 | 2 | -4 | -4 | -1 | 3 | 13 | / | / | / | / | / | / | / | /
CCc1ccc(S(=O)(=O)Nc2cc(SCC(=O)O)c(O)c3ccccc23)cc1 | 28 | 73* | 30 | 71* | -1 | 33 | 15 | 37 | 12 | 0 | 8 | 29 | 4 | /
CCCCNC1=CC(=O)C(=O)c2ccccc21 | 86* | 93* | 81* | 96* | 1 | 85* | 61* | 87* | 74* | 91* | 5 | 84* | 3 | >100
CCn1ccnc1CNC(=O)c1ccc(OC2CCN(C(=O)COC)CC2)cc1 | -6 | 1 | -5 | 2 | 1 | -3 | / | / | / | / | / | / | / | /
COC(=O)[C@@]1(C)[C@H]2C(=O)N(C)C(=O)[C@H]2[C@H]2CN=C(SCc3ccc(Cl)cc3)N21 | / | / | 0 | 19 | 1 | 15 | / | / | / | / | / | / | / | /
Oc1cccc2c(NC(=S)Nc3ccc(SC(F)F)cc3)cccc12 | 53* | 85* | 30 | 53* | -30 | -185 | 24 | 20 | 0 | 4 | 10 | 12 | 0 | /
OC(CNC1CCCc2ccccc21)COc1ccc2ccccc2c1 (stereo unspecified) | -12 | 2 | -15 | 47* | -1 | 14 | / | / | / | / | / | 15 | 14 | /
Oc1c(Br)cc(Br)cc1C=Nc1ccc2[nH]ncc2c1 | 32 | 56* | 28 | 84* | -35 | -322 | 0 | 12 | -5 | 5 | 3 | 34 | 7 | /
CCC12CCCN3CCc4c(n(c5ccccc45)C(O)(C(=O)OC)C1)C32 (stereo unspecified) | 8 | 28 | 8 | 41* | -19 | -67 | / | / | / | / | / | 18 | 0 | /
